Test results published in article PMC6736600 (Cell chemical biology, 2019).
Where two headings read alike, the source gives them in different places.

How the values were obtained:
N119^3.35A CXCR4 = N119^3.35A CXCR4 (Homo sapiens, UniProt P61073, N119A); format: cell-based; settings: for signal as % maximum of the WT signaling levels: N119^3.35A CAM, basal CAM activity roughly 47% of maximum WT response to CXCL12; for functional classification on the N119^3.35A CAM: dose-response without CXCL12, classification at 1 μM by one-way ANOVA vs DMSO
Chain of N119^3.35A CXCR4 (P61073 whole entry N119A): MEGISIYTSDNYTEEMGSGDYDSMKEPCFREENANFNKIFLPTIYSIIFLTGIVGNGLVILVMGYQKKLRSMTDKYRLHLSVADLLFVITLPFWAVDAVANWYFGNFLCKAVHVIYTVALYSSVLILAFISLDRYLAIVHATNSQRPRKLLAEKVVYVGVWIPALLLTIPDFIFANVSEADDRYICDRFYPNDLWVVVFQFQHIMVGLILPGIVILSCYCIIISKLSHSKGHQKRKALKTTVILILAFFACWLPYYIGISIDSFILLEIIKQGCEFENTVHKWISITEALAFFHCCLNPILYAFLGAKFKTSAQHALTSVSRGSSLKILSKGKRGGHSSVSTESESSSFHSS

HIV-1 = settings: read-out: HIV-1 IC50, cited from earlier work
N119^3.35A/S CXCR4 CAMs = settings: ref Zhang et al., 2002; cited from earlier work
human CXCR4 = human CXCR4 (Homo sapiens, UniProt P61073); settings: CXCL12 binding IC50, WT CXCR4, 125I-CXCL12, HEK-293 membranes; ± SD
Chain of human CXCR4 (P61073 whole entry): as the sequence (P61073 whole entry N119A) above, with A119N counted along it

HIV-1 IIIB = test: HIV-1 inhibition in TZM-bl reporter cells; format: cell-based; settings: read-out: HIV-1 IC50, ± SD
Procedure, shortened: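 TZM-bl cells (HeLa-derived; CD4, CCR5, CXCR4; LTR-driven β-galactosidase and luciferase reporters), 5 × 10³ per well, grown 1–2 days at 37°C, 5% CO2. Serially diluted test compound applied 30 min before infection with HIV-1 IIIB at MOI of one. Reporter activity read per well; IC50 from ≥ three independent experiments, standard deviation given.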

[1] = Cytotoxicity, methylene blue, 72 hours; format: cell-based; settings: human, CEM cells (acute lymphoblastic lymphoma)
[2] = Cytotoxicity, methylene blue, 72 hours; format: cell-based; settings: human, TZM-bl cells
N119^3.35S CXCR4 CAM = settings: ref Mona et al., 2016; cited from earlier work

Row | SMILES | signal as % maximum of the WT signaling levels (N119^3.35A CXCR4) | functional classification on the N119^3.35A CAM (N119^3.35A CXCR4) | IC50 (HIV-1; ref Schols et al., 1997) [nM] | functional classification on N119^3.35A/S CAMs (N119^3.35A/S CXCR4 CAMs) | IC50 (human CXCR4) [nM] | IC50 (HIV-1 IIIB) [nM] | CC50 at 72 h [1] [nM] | CC50 at 72 h [2] [nM] | effect on N119^3.35A signaling levels vs DMSO (N119^3.35A CXCR4; 1 μM, p < 0.0001) | IC50 (HIV-1; ref Thoma et al., 2008) [nM] | functional classification on the N119^3.35S CAM (N119^3.35S CXCR4 CAM)
1 | c1cc(CN2CCCNCCNCCCNCC2)ccc1CN1CCCNCCNCCCNCC1 [AMD3100] | ~ 83% | partial agonism | 4 to 10 | partial agonist | – | – | – | – | – | – | –
2 | Cl.c1nc2c(NCc3cn(CCCNCCCNC4CCCCC4)nn3)nc(N3CCNCC3)nc2[nH]1 [CX0298, N-Cyclohexyl-N’-(3-{4-[(2-piperazin-1-yl-9H-purin-6-ylamino)-methyl]-[1,2,3]triazol-1-yl}-propyl)-propane-1,3-diamine hydrochloride salt] | – | neutral antagonists | – | – | 27.8 ± 1.9 | 4.2 ± 0.3 | > 50000 | > 50000 | – | – | –
3 | Cl.c1nc2c(NCC3CCC(CNCCCNC4CCCCC4)CC3)nc(N3CCNCC3)nc2[nH]1 (stereo not shown) [Compound B7, N-Cyclohexyl-N’-{4-[(2-piperazin-1-yl-9H-purin-6-ylamino)-methyl]-cyclohexylmethyl}-propane-1,3-diamine hydrochloride salt] | – | neutral antagonists | – | – | 28 ± 2.7 | 2.4 ± 0.4 | > 50000 | > 50000 | – | – | –
4 | CC1(C)CN2C(CSC(=NC3CCCCC3)NC3CCCCC3)=CSC2=N1 [IT1t, N,N’-dicyclohexylcarbamimidothioic acid (5,6-dihydro-6,6-dimethylimidazo[2,1-b]thiazol-3-yl)methyl ester] | ~ 25% | inverse agonism | – | – | – | – | – | – | significantly reduced signaling levels | 40 | inverse agonist
